According to ChEMBL document CHEMBL5329174, “Discovery of benzoxazole-thiazolidinone hybrids as promising antibacterial agents against Staphylococcus aureus and Enterococcus species” (RSC Med Chem, 2023):

How the values were obtained:
Staphylococcus aureus [1] = assay: Antibacterial activity against methicilin-resistant Staphylococcus aureus NRS 191 assessed as reduction in bacterial growth; type: functional
How it was run: (§1)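 CLSI broth microdilution in cation-supplemented Mueller–Hinton broth II. Starter cultures were grown overnight at 37 °C with shaking from a single MHA colony, then diluted by OD600 to ~10^6 CFU/mL. Compounds came from 10 mg/mL DMSO stocks and were tested two-fold from 64 to 0.5 mg/L. Plates were incubated 37 °C for 18–24 h. MIC was taken as the lowest concentration with no visible growth. Three independent runs, each in duplicate.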

Staphylococcus aureus [2] = assay: Antibacterial activity against methicilin-resistant Staphylococcus aureus NRS 100 assessed as reduction in bacterial growth; type: functional; how it was run: as §1
Enterococcus faecalis [3] = assay: Antibacterial activity against vancomycin-susceptible Enterococcus faecalis NR 31884 assessed as inhibition of bacterial growth incubated for 18 to 24 hrs by broth microdilution assay; type: functional; details: time 18-24 hrs
How it was run: (§2)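 CLSI broth microdilution in cation-supplemented Mueller–Hinton broth II; overnight starter cultures (37 °C, shaking, 18–24 h) adjusted by OD600 to ~10^6 CFU/mL. Compounds dosed from DMSO stocks (10 mg/mL stock) as two-fold dilutions, 64–0.5 mg/L. Plates held 37 °C, 18–24 h. MIC = lowest concentration without visible growth. Three independent runs, each in duplicate.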

Staphylococcus aureus [4] = assay: Antibacterial activity against methicilin-resistant Staphylococcus aureus NRS 193 assessed as reduction in bacterial growth; type: functional; how it was run: as §1
Enterococcus faecalis [5] = assay: Antibacterial activity against vancomycin-susceptible Enterococcus faecalis NR 31888 assessed as inhibition of bacterial growth incubated for 18 to 24 hrs by broth microdilution assay; type: functional; details: time 18-24 hrs; how it was run: as §2
Staphylococcus aureus [6] = assay: Antibacterial activity against methicilin-resistant Staphylococcus aureus NRS 192 assessed as reduction in bacterial growth; type: functional; how it was run: as §1
Enterococcus faecalis [7] = assay: Antibacterial activity against vancomycin-susceptible Enterococcus faecalis NR 31887 assessed as inhibition of bacterial growth incubated for 18 to 24 hrs by broth microdilution assay; type: functional; details: time 18-24 hrs; how it was run: as §2
[8] = Cytotoxicity against african green monkey Vero cells assessed as reduction in cell viability incubated for 72 hrs by MTT assay; type: toxicity, cell-based; details: chlorocebus sabaeus
How it was run: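 Vero (ATCC CCL-81) cells seeded at ~10^3 per well, 37 °C, 5% CO2. After 24 h, compound added at 100–12.5 μg/mL for 72 h. MTT then given for 4 h at 37 °C, formazan dissolved in DMSO, absorbance read at 540 nm. CC50 taken as the concentration giving 50% viability loss; doxorubicin as positive control; triplicate.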

Staphylococcus aureus [9] = assay: Antibacterial activity against methicilin-resistant Staphylococcus aureus NRS 119 assessed as reduction in bacterial growth; type: functional; how it was run: as §1
Klebsiella pneumoniae = assay: Antibacterial activity against Klebsiella pneumoniae BAA-1705 assessed as reduction in bacterial growth; type: functional; how it was run: as §2
Enterococcus faecalis [10] = assay: Antibacterial activity against vancomycin-susceptible Enterococcus faecalis NR 31886 assessed as inhibition of bacterial growth incubated for 18 to 24 hrs by broth microdilution assay; type: functional; details: time 18-24 hrs; how it was run: as §2
Enterococcus faecium [11] = assay: Antibacterial activity against vancomycin-resistant Enterococcus faecium NR 31912 assessed as inhibition of bacterial growth
Enterococcus faecium [12] = assay: Antibacterial activity against vancomycin-resistant Enterococcus faecium NR 31909 assessed as inhibition of bacterial growth
Staphylococcus aureus [13] = assay: Antibacterial activity against vancomycin-resistant Staphylococcus aureus VRS 1 assessed as reduction in bacterial growth; type: functional; how it was run: as §1
Staphylococcus aureus [14] = assay: Antibacterial activity against vancomycin-resistant Staphylococcus aureus VRS 12 assessed as reduction in bacterial growth; type: functional; how it was run: as §1
Enterococcus faecium [15] = assay: Antibacterial activity against vancomycin-resistant Enterococcus faecium NR 31903 assessed as inhibition of bacterial growth
Staphylococcus aureus [16] = assay: Antibacterial activity against methicilin-resistant Staphylococcus aureus NRS 194 assessed as reduction in bacterial growth; type: functional; how it was run: as §1
Staphylococcus aureus [17] = assay: Antibacterial activity against Staphylococcus aureus ATCC 29213 assessed as reduction in bacterial growth; type: functional; how it was run: as §2
Staphylococcus aureus [18] = assay: Antibacterial activity against methicilin-resistant Staphylococcus aureus NRS 186 assessed as reduction in bacterial growth; type: functional; how it was run: as §1
Staphylococcus aureus [19] = assay: Antibacterial activity against methicilin-resistant Staphylococcus aureus NRS 198 assessed as reduction in bacterial growth; type: functional; how it was run: as §1
Staphylococcus aureus [20] = assay: Antibacterial activity against methicilin-resistant Staphylococcus aureus NRS 129 assessed as reduction in bacterial growth; type: functional; how it was run: as §1
Enterococcus faecalis [21] = assay: Antibacterial activity against vancomycin-susceptible Enterococcus faecalis NR 31885 assessed as inhibition of bacterial growth incubated for 18 to 24 hrs by broth microdilution assay; type: functional; details: time 18-24 hrs; how it was run: as §2
Staphylococcus aureus [22] = assay: Antibacterial activity against vancomycin-resistant Staphylococcus aureus VRS 4 assessed as reduction in bacterial growth; type: functional; how it was run: as §1
Escherichia coli = assay: Antibacterial activity against Escherichia coli ATCC 25922 assessed as reduction in bacterial growth; type: functional; how it was run: as §2
[23] = Selectivity index, ratio of CC50 for cytotoxicity against african green monkey Vero cells assessed as reduction in cell viability to MIC for antibacterial activity against Staphylococcus aureus ATCC 29213 assessed as reduction in bacterial growth; type: toxicity, cell-based; details: read-out: Selectivity Index
Acinetobacter baumannii = assay: Antibacterial activity against Acinetobacter baumannii BAA-1605 assessed as reduction in bacterial growth; type: functional; how it was run: as §2
Pseudomonas aeruginosa = assay: Antibacterial activity against Pseudomonas aeruginosa ATCC 27853 assessed as reduction in bacterial growth; type: functional; how it was run: as §2
Staphylococcus aureus [24] = assay: Bactericidal activity against Staphylococcus aureus ATCC 29213 incubated for 24 hrs by time-kill assay; type: functional, organism-based
How it was run: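 Time-kill: S. aureus ATCC 29213 at ~10^6 CFU/mL in MHBII, exposed to 1× and 10× MIC, 37 °C with shaking for 24 h. Surviving CFU/mL plotted over time; mean of replicate experiments in duplicate.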

C[C@H]1COc2c(N3CCN(C)CC3)c(F)cc3c(=O)c(C(=O)O)cn1c23 [LEVOFLOXACIN ANHYDROUS]
32 mg/L: MIC (Staphylococcus aureus [4]) | MIC (Staphylococcus aureus [14]) | MIC (Staphylococcus aureus [19])
> 100 mg/L: CC50 at 72 h [8]
0.25 mg/L: MIC (Staphylococcus aureus [2]) | MIC (Enterococcus faecalis [3]) | MIC (Enterococcus faecalis [5]) | MIC (Enterococcus faecalis [7]) | MIC (Enterococcus faecalis [10]) | MIC (Staphylococcus aureus [20]) | MIC (Enterococcus faecalis [21])
0.125 mg/L: MIC (Staphylococcus aureus [16]) | MIC (Staphylococcus aureus [17])
8 mg/L: MIC (Staphylococcus aureus [6]) | MIC (Staphylococcus aureus [18])
16 mg/L: MIC (Staphylococcus aureus [1]) | MIC (Staphylococcus aureus [9])
> 64 mg/L: MIC (Enterococcus faecium [15]) | MIC (Staphylococcus aureus [22])
64 mg/L: MIC (Klebsiella pneumoniae) | MIC (Enterococcus faecium [11]) | MIC (Enterococcus faecium [12]) | MIC (Staphylococcus aureus [13])

O=C1N/C(=N\c2nc3ccccc3o2)S/C1=C\c1ccc(O)cc1
0.25 mg/L: MIC (Enterococcus faecium [11]) | MIC (Enterococcus faecium [12])
4 mg/L: MIC (Enterococcus faecium [15])
1 mg/L: MIC (Staphylococcus aureus [2]) | MIC (Staphylococcus aureus [18])
16 mg/L: MIC (Enterococcus faecalis [3]) | MIC (Enterococcus faecalis [5]) | MIC (Enterococcus faecalis [10]) | MIC (Enterococcus faecalis [21])
> 40 mg/L: CC50 at 72 h [8]
> 20: selectivity ratio [23]
2 mg/L: MIC (Staphylococcus aureus [1]) | MIC (Staphylococcus aureus [4]) | MIC (Staphylococcus aureus [6]) | MIC (Staphylococcus aureus [9]) | MIC (Staphylococcus aureus [13]) | MIC (Staphylococcus aureus [14]) | MIC (Staphylococcus aureus [16]) | MIC (Staphylococcus aureus [17]) | MIC (Staphylococcus aureus [19]) | MIC (Staphylococcus aureus [20]) | MIC (Staphylococcus aureus [22])
> 64 mg/L: MIC (Escherichia coli) | MIC (Klebsiella pneumoniae) | MIC (Acinetobacter baumannii) | MIC (Pseudomonas aeruginosa)
8 mg/L: MIC (Enterococcus faecalis [7])

O=C1N/C(=N\c2nc3ccccc3o2)S/C1=C\c1cc(Br)ccc1O
4 mg/L: MIC (Enterococcus faecalis [3]) | MIC (Enterococcus faecalis [5]) | MIC (Enterococcus faecalis [10]) | MIC (Enterococcus faecalis [21])
> 20: selectivity ratio [23]
1 mg/L: MIC (Staphylococcus aureus [4]) | MIC (Staphylococcus aureus [6]) | MIC (Staphylococcus aureus [9]) | MIC (Staphylococcus aureus [13]) | MIC (Enterococcus faecium [15]) | MIC (Staphylococcus aureus [16]) | MIC (Staphylococcus aureus [17]) | MIC (Staphylococcus aureus [19]) | MIC (Staphylococcus aureus [22])
active: Activity (Staphylococcus aureus [24]) Dose-Dependent Effect
> 20 mg/L: CC50 at 72 h [8]
0.5 mg/L: MIC (Staphylococcus aureus [1]) | MIC (Staphylococcus aureus [2]) | MIC (Staphylococcus aureus [14]) | MIC (Staphylococcus aureus [18]) | MIC (Staphylococcus aureus [20])
2 mg/L: MIC (Enterococcus faecalis [7])
> 64 mg/L: MIC (Escherichia coli) | MIC (Klebsiella pneumoniae) | MIC (Acinetobacter baumannii) | MIC (Pseudomonas aeruginosa)
0.125 mg/L: MIC (Enterococcus faecium [11]) | MIC (Enterococcus faecium [12])

O=C1N/C(=N\c2nc3ccccc3o2)S/C1=C\c1cccc(O)c1
0.25 mg/L: MIC (Enterococcus faecium [11]) | MIC (Enterococcus faecium [12])
> 40 mg/L: CC50 at 72 h [8]
8 mg/L: MIC (Enterococcus faecalis [7])
1 mg/L: MIC (Staphylococcus aureus [2]) | MIC (Staphylococcus aureus [18])
4 mg/L: MIC (Enterococcus faecium [15])
> 20: selectivity ratio [23]
2 mg/L: MIC (Staphylococcus aureus [1]) | MIC (Staphylococcus aureus [4]) | MIC (Staphylococcus aureus [6]) | MIC (Staphylococcus aureus [9]) | MIC (Staphylococcus aureus [13]) | MIC (Staphylococcus aureus [14]) | MIC (Staphylococcus aureus [16]) | MIC (Staphylococcus aureus [17]) | MIC (Staphylococcus aureus [19]) | MIC (Staphylococcus aureus [20]) | MIC (Staphylococcus aureus [22])
> 64 mg/L: MIC (Escherichia coli) | MIC (Klebsiella pneumoniae) | MIC (Acinetobacter baumannii) | MIC (Pseudomonas aeruginosa)
16 mg/L: MIC (Enterococcus faecalis [3]) | MIC (Enterococcus faecalis [5]) | MIC (Enterococcus faecalis [10]) | MIC (Enterococcus faecalis [21])

CN[C@H](CC(C)C)C(=O)N[C@H]1C(=O)N[C@@H](CC(N)=O)C(=O)N[C@H]2C(=O)N[C@H]3C(=O)N[C@H](C(=O)N[C@H](C(=O)O)c4cc(O)cc(O)c4-c4cc3ccc4O)[C@H](O)c3ccc(c(Cl)c3)Oc3cc2cc(c3O[C@@H]2O[C@H](CO)[C@@H](O)[C@H](O)[C@H]2O[C@H]2C[C@](C)(N)[C@H](O)[C@H](C)O2)Oc2ccc(cc2Cl)[C@H]1O [VANCOMYCIN]
> 64 mg/L: MIC (Staphylococcus aureus [13]) | MIC (Staphylococcus aureus [14]) | MIC (Staphylococcus aureus [22])
2 mg/L: MIC (Enterococcus faecalis [3]) | MIC (Enterococcus faecalis [5]) | MIC (Enterococcus faecalis [7]) | MIC (Enterococcus faecalis [10]) | MIC (Enterococcus faecalis [21])
